The record followed here is ChEMBL document CHEMBL4334489, “Asperpyridone A: An Unusual Pyridone Alkaloid Exerts Hypoglycemic Activity through the Insulin Signaling Pathway” (J Nat Prod, 2019).

The subject of one data set is ASPC1. The data set is described as follows: Cytotoxicity against human AsPC1 cells. The format is cell-based.
The subject of another data set is BXPC-3. Briefly: Cytotoxicity against human BxPC3 cells. The format is cell-based.
A further data set deals with CT26. The data set is described as follows: Cytotoxicity against mouse CT26 cells. The format is cell-based.
Data set [1] deals with HepG2. Briefly: Effect on 2-NBDG uptake in insulin-resistant human HepG2 cells at 25 uM pretreated with insulin for 24 hrs followed by compound addition incubated for 24 hrs and subsequent 2-NBDG measured after 30 mins by propidium iodide staining based flow cytometry analysis (reference value: 33.4 %). The format is functional. In general terms: In flow cytometry, cells or beads pass a laser one at a time.

For data set [2], the system named is HepG2. The data set is described as follows: Increase in FGF21 gene expression in insulin-resistant human HepG2 cells using SYBR-green based qRT-PCR analysis. The format is functional, cell-based. The essentials:
(§1)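 HepG2 cells were made insulin-resistant with 0.1 units/mL insulin in serum-free DMEM for 24 h, then treated with compound at several doses (5–25 μM range) against a 1% DMSO vehicle control. Transcript levels of the target genes were quantified by qRT-PCR.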

The test system of data set [3] is HepG2. The data set is described as follows: Increase in PCK2 gene expression in insulin-resistant human HepG2 cells at 10 uM using SYBR-green based qRT-PCR analysis. The format is functional, cell-based. Background: Real-time PCR tracks product formation cycle by cycle.
The subject of data set [4] is HepG2. The data set is described as follows: Effect on 2-NBDG uptake in insulin-resistant human HepG2 cells at 1 uM pretreated with insulin for 24 hrs followed by compound addition incubated for 24 hrs and subsequent 2-NBDG measured after 30 mins by propidium iodide staining based flow cytometry analysis (reference value: 33.4 %). The format is functional.
Data set [5] deals with HepG2. Briefly: Effect on 2-NBDG uptake in insulin-resistant human HepG2 cells at 10 uM pretreated with insulin for 24 hrs followed by compound addition incubated for 24 hrs and subsequent 2-NBDG measured after 30 mins by propidium iodide staining based flow cytometry analysis (reference value: 33.4 %). The format is functional.
The subject of data set [6] is HepG2. The data set is described as follows: Increase in FGF21 gene expression in insulin-resistant human HepG2 cells at 10 uM using SYBR-green based qRT-PCR analysis. The format is functional, cell-based. The essentials: as §1
The test system of data set [7] is HepG2. The data set is described as follows: Effect on 2-NBDG uptake in insulin-resistant human HepG2 cells at 0.2 uM pretreated with insulin for 24 hrs followed by compound addition incubated for 24 hrs and subsequent 2-NBDG measured after 30 mins by propidium iodide staining based flow cytometry analysis (reference value: 33.4 %). The format is functional.
The subject of data set [8] is HepG2. The data set is described as follows: Antidiabetic activity in human HepG2 cells assessed as increase in glucose consumption at 50 uM by glucose oxidase method. The format is functional, cell-based. The essentials:
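HepG2 cells grown in DMEM with 10% FBS and 1% penicillin/streptomycin at 37 °C under 5% CO2. Cells were treated with 50 μM test compound or 0.1% DMSO vehicle. Glucose remaining in the culture supernatant was measured with a glucose oxidase–peroxidase kit.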

The test system of data set [9] is HepG2. The data set is described as follows: Cytotoxicity against human HepG2 cells. The format is cell-based.
The test system of the next data set is Panc02. Briefly: Cytotoxicity against mouse Panc02 cells. The format is cell-based.
The subject of data set [10] is HepG2. The data set is described as follows: Effect on 2-NBDG uptake in insulin-resistant human HepG2 cells at 750 uM pretreated with insulin for 24 hrs followed by compound addition incubated for 24 hrs and subsequent 2-NBDG measured after 30 mins by propidium iodide staining based flow cytometry analysis (reference value: 65.4 %). The format is functional.
Data set [11] has as its system HepG2. The data set is described as follows: Effect on 2-NBDG uptake in insulin-resistant human HepG2 cells at 50 uM pretreated with insulin for 24 hrs followed by compound addition incubated for 24 hrs and subsequent 2-NBDG measured after 30 mins by propidium iodide staining based flow cytometry analysis (reference value: 65.4 %). The format is functional.
Data set [12] concerns HepG2. Briefly: Effect on 2-NBDG uptake in insulin-resistant human HepG2 cells at 1000 uM pretreated with insulin for 24 hrs followed by compound addition incubated for 24 hrs and subsequent 2-NBDG measured after 30 mins by propidium iodide staining based flow cytometry analysis analysis (reference value: 65.4 %). The format is functional.
Data set [13] deals with HepG2. Briefly: Effect on 2-NBDG uptake in insulin-resistant human HepG2 cells at 500 uM pretreated with insulin for 24 hrs followed by compound addition incubated for 24 hrs and subsequent 2-NBDG measured after 30 mins by propidium iodide staining based flow cytometry analysis (reference value: 65.4 %). The format is functional.

Active and inactive are the calls of the source. The rule behind the calls is not given here.

Regarding `COn1ccc2c(c1=O)[C@H]1[C@@H](C[C@H](C)C[C@@H]1C)[C@H](C)O2`, the Activity result with ASPC1 was “Non-Toxic”; in the data set with BXPC-3, “Non-Toxic”; with CT26 it was “Non-Toxic”; in the data set on HepG2 [1], 46.9%; in the data set with HepG2 [2], “Dose-dependent effect”; in the data set on HepG2 [4] it was 47.5%. The Activity in the data set with HepG2 [5] is 53.6%; in the data set with HepG2 [7], 45.1%; in the data set on HepG2 [9] it was “Non-Toxic”; with Panc02, “Non-Toxic”. The outcome with HepG2 [3], in the data set on HepG2 [6] and in the data set on HepG2 [8] was Active.

In the case of `CN(C)C(=N)NC(=N)N` [METFORMIN], the Activity with HepG2 [10] was 46.1%; in the data set with HepG2 [11], 31.9%; in the data set with HepG2 [12], 45.6%; in the data set with HepG2 [13], 42.5%.
